# Results from ChEMBL document CHEMBL1122410, “Synthesis of 3,6-bis(aminoalkoxy)acridines and their effect on the immune System” (1983).
# Calls of active or inactive are those of the source. The rule behind the calls is not given here.
# Legend:
# Mus musculus [1] = test: Efficacy against a lethal virus challenge with an interferon sensitive virus, columbia SK was evaluated 14 days postinfection (oral dosing) as number of mice survived out of 15 tested; format: functional
# Mus musculus [2] = test: Percent reduction in spleen weight in mice as compared to infected untreated controls at 50 mg/kg; format: functional
# Procedure, shortened: (§1)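 In BALB/c mice infected ip with Rauscher leukemia virus (same-sex, ≥18 g), compound was given orally in 0.2% Noble agar/saline on days 6, 7 and 8 at 25–200 mg/kg. Animals were weighed on day 14. Spleen weight is expressed as percent reduction versus infected placebo-treated controls, and ≥50% reduction counts as active.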
# Ovis aries [3] = test: Antibody stimulation by serum hemagglutininin titer over the titer for the infected placebo-treated control in sheep red blood cells at 100 mg/Kg of dose; value is 32/16; format: functional
# Mus musculus [4] = test: Percent reduction in spleen weight in mice as compared to infected untreated controls at 200 mg/kg; format: functional; procedure, shortened: as §1
# Mus musculus [5] = test: Percent reduction in spleen weight in mice as compared to infected untreated controls at 100 mg/kg; format: functional; procedure, shortened: as §1
# Ovis aries [6] = test: Antibody stimulation by serum hemagglutininin titer over the titer for the infected placebo-treated control in sheep red blood cells at 50 mg/Kg of dose; value is 128/16; format: functional
# Ovis aries [7] = test: Antibody stimulation by serum hemagglutininin titer over the titer for the infected placebo-treated control in sheep red blood cells at 25 mg/Kg of dose; value is 32/16; format: functional
# Ovis aries [8] = test: Antibody stimulation by serum hemagglutininin titer over the titer for the infected placebo-treated control in sheep red blood cells at 200 mg/Kg of dose; value is 128/16; format: functional
# Ovis aries [9] = species on record: Ovis aries; test: Antibody stimulation by serum hemagglutininin titer over the titer for the infected placebo-treated control in sheep red blood cells; NA = Not active; format: functional, organism-based
# Ovis aries [10] = test: Antibody stimulation by serum hemagglutininin titer over the titer for the infected placebo-treated control in sheep red blood cells at 25 mg/Kg of dose; value is 16/16; format: functional
# Mus musculus [11] = test: Efficacy against a lethal virus challenge with an interferon sensitive virus, columbia SK was evaluated 14 days postinfection (oral dosing) as number of mice survived out of 20 tested; format: functional
# Ovis aries [12] = test: Antibody stimulation by serum hemagglutininin titer over the titer for the infected placebo-treated control in sheep red blood cells at 50 mg/Kg of dose; value is 256/32; format: functional
# Ovis aries [13] = test: Antibody stimulation by serum hemagglutininin titer over the titer for the infected placebo-treated control in sheep red blood cells at 100 mg/Kg of dose; value is 128/16; format: functional
# Ovis aries [14] = test: Antibody stimulation by serum hemagglutininin titer over the titer for the infected placebo-treated control in sheep red blood cells at 50 mg/Kg of dose; value is 1024/32; format: functional
# Ovis aries [15] = test: Antibody stimulation by serum hemagglutininin titer over the titer for the infected placebo-treated control in sheep red blood cells at 200 mg/Kg of dose; value is 32/16; format: functional
# Mus musculus [16] = test: Efficacy against a lethal virus challenge with an interferon sensitive virus, columbia SK was evaluated 14 days postinfection (oral dosing) as number of mice survived out of 15 tested; NT = Not tested; format: functional
# Ovis aries [17] = test: Antibody stimulation by serum hemagglutininin titer over the titer for the infected placebo-treated control in sheep red blood cells at 50 mg/Kg of dose; value is 32/16; format: functional
# Ovis aries [18] = test: Antibody stimulation by serum hemagglutininin titer over the titer for the infected placebo-treated control in sheep red blood cells at 50 mg/Kg of dose; value is 64/16; format: functional
# Ovis aries [19] = test: Antibody stimulation by serum hemagglutininin titer over the titer for the infected placebo-treated control in sheep red blood cells at 100 mg/Kg of dose; value is 64/16; format: functional
# Ovis aries [20] = test: Antibody stimulation by serum hemagglutininin titer over the titer for the infected placebo-treated control in sheep red blood cells at 100 mg/Kg of dose; value is 512/32; format: functional
# Mus musculus [21] = test: Percent reduction in spleen weight in mice as compared to infected untreated controls at 25 mg/kg; format: functional
# Procedure, shortened: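 BALB/c mice of the same sex, weighing at least 18 g and within a 3 g range, were inoculated ip with Rauscher leukemia virus as a 20% (w/v) spleen extract, five per group. Compound in 0.2% Noble agar/saline was given orally on days 6, 7 and 8, with SRBC ip on day 7. Mice were weighed on day 14, and percent spleen-weight reduction was taken versus infected placebo-treated controls.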
# Ovis aries [22] = test: Antibody stimulation by serum hemagglutininin titer over the titer for the infected placebo-treated control in sheep red blood cells at 25 mg/Kg of dose; value is 256/64; format: functional
# Mus musculus [23] = species on record: Mus musculus; test: Percent reduction in spleen weight in mice as compared to infected untreated controls; NA = Not Active; format: functional, organism-based; procedure, shortened: as §1
# Ovis aries [24] = test: Antibody stimulation by serum hemagglutininin titer over the titer for the infected placebo-treated control in sheep red blood cells at 50 mg/Kg of dose; NA = Not Active; format: functional, organism-based
# Ovis aries [25] = test: Antibody stimulation by serum hemagglutininin titer over the titer for the infected placebo-treated control in sheep red blood cells at 200 mg/Kg of dose; value is 64/16; format: functional
# Ovis aries [26] = species on record: Ovis aries; test: Antibody stimulation by serum hemagglutininin titer over the titer for the infected placebo-treated control in sheep red blood cells; value is 128/16; format: functional
# Ovis aries [27] = test: Antibody stimulation by serum hemagglutininin titer over the titer for the infected placebo-treated control in sheep red blood cells at 25 mg/Kg of dose; value is 128/16; format: functional
# Ovis aries [28] = species on record: Ovis aries; test: Antibody stimulation by serum hemagglutininin titer over the titer for the infected placebo-treated control in sheep red blood cells; NA=Not active; format: functional, organism-based
smiles,measurement,setting,value
CCN(CC)CCOc1cc([N+](=O)[O-])c2cc3cc([N+](=O)[O-])c(OCCN(CC)CC)c(Cl)c3nc2c1Cl,Survivors,Mus musculus [1],3
same,Reduction,Mus musculus [2],46%
same,Antibody stimulation,Ovis aries [3],32
CCCNCCCOc1ccc2cc3ccc(OCCCNCCC)cc3nc2c1.Cl.O,Survivors,Mus musculus [1],13
same,Reduction,Mus musculus [4],96%
CNCCOc1ccc2cc3ccc(OCCNC)cc3nc2c1.Cl,Survivors,Mus musculus [1],1
same,Reduction,Mus musculus [5],86%
same,Antibody stimulation,Ovis aries [6],128
CNCCCOc1ccc2cc3ccc(OCCCNC)cc3nc2c1.Cl.O,Survivors,Mus musculus [1],8
same,Reduction,Mus musculus [5],18%
same,Antibody stimulation,Ovis aries [7],32
CCCCNCCOc1ccc2cc3ccc(OCCNCCCC)cc3nc2c1.Cl.O,Survivors,Mus musculus [1],7
same,Reduction,Mus musculus [5],92%
same,Antibody stimulation,Ovis aries [8],128
CN(C)CCCCOc1ccc2cc3ccc(OCCCCN(C)C)cc3nc2c1.Cl.O,Survivors,Mus musculus [1],2
same,Reduction,Mus musculus [2],52%
same,Antibody stimulation,Ovis aries [9],inactive
CN(C)CCCOc1ccc2cc3ccc(OCCCN(C)C)cc3nc2c1.Cl.O,Survivors,Mus musculus [1],9
same,Reduction,Mus musculus [4],54%
same,Antibody stimulation,Ovis aries [10],16
CCN(CC)CCOc1ccc2c(c1)C(=O)c1cc(OCCN(CC)CC)ccc1-2 [TILORONE],Survivors,Mus musculus [11],5
CCN(CC)CCOc1ccc2cc3ccc(OCCN(CC)CC)cc3nc2c1.Cl.O,Survivors,Mus musculus [1],15
same,Reduction,Mus musculus [5],70%
same,Antibody stimulation,Ovis aries [12],256
CCN(CC)CCOc1ccc2cc3ccc(OCCN(CC)CC)c(Cl)c3nc2c1Cl,Survivors,Mus musculus [1],7
same,Reduction,Mus musculus [2],86%
same,Antibody stimulation,Ovis aries [13],128
Cl.NCCOc1ccc2cc3ccc(OCCN)cc3nc2c1.O,Survivors,Mus musculus [1],1
same,Reduction,Mus musculus [5],40%
same,Antibody stimulation,Ovis aries [7],32
Cl.O.c1cc2cc3ccc(OCCCN4CCCCC4)cc3nc2cc1OCCCN1CCCCC1,Survivors,Mus musculus [1],9
same,Reduction,Mus musculus [2],74%
same,Antibody stimulation,Ovis aries [14],1024
CCNCCCOc1ccc2cc3ccc(OCCCNCC)cc3nc2c1.Cl.O,Survivors,Mus musculus [1],7
same,Reduction,Mus musculus [4],78%
same,Antibody stimulation,Ovis aries [15],32
Cl.c1cc2cc3ccc(OCCN4CCCCC4)cc3nc2cc1OCCN1CCCCC1,Survivors,Mus musculus [1],5
same,Reduction,Mus musculus [5],62%
same,Antibody stimulation,Ovis aries [13],128
CC(CCOc1ccc2cc3ccc(OCCC(C)N(C)C)cc3nc2c1)N(C)C (stereo unspecified),Survivors,Mus musculus [16],5
CN1CCN(CCOc2ccc3cc4ccc(OCCN5CCN(C)CC5)cc4nc3c2)CC1,Survivors,Mus musculus [1],1
same,Reduction,Mus musculus [2],75%
same,Antibody stimulation,Ovis aries [17],32
CCN(CC)CCOc1ccc2cc3cc([N+](=O)[O-])c(OCCN(CC)CC)c(Cl)c3nc2c1Cl,Survivors,Mus musculus [1],1
same,Reduction,Mus musculus [4],61%
same,Antibody stimulation,Ovis aries [18],64
CCN(CC)CCOc1ccc2cc3ccc(OCCN(CC)CC)c(Br)c3nc2c1Br,Survivors,Mus musculus [1],6
same,Reduction,Mus musculus [4],92%
same,Antibody stimulation,Ovis aries [19],64
CC(C)NCCOc1ccc2cc3ccc(OCCNC(C)C)cc3nc2c1.Cl,Survivors,Mus musculus [1],15
same,Reduction,Mus musculus [4],96%
same,Antibody stimulation,Ovis aries [20],512
Cl.OCCNCCOc1ccc2cc3ccc(OCCNCCO)cc3nc2c1,Survivors,Mus musculus [1],3
same,Reduction,Mus musculus [2],35%
same,Antibody stimulation,Ovis aries [3],32
O=P1(N(CCCl)CCCl)NCCCO1 (stereo unspecified) [CYCLOPHOSPHAMIDE ANHYDROUS],Reduction,Mus musculus [21],102%
CCN(CC)CCOc1cc2nc3cc(OCCN(CC)CC)c(C)cc3cc2cc1C.Cl.O,Survivors,Mus musculus [1],4
same,Reduction,Mus musculus [5],21%
same,Antibody stimulation,Ovis aries [22],256
CCN(CC)CCOc1ccc2cc3ccc(OCCN(CC)CC)c([N+](=O)[O-])c3nc2c1[N+](=O)[O-],Survivors,Mus musculus [1],1
same,Reduction,Mus musculus [5],108%
same,Antibody stimulation,Ovis aries [19],64
CCN(CC)CCOc1ccc2cc3cc([N+](=O)[O-])c(OCCN(CC)CC)c(Br)c3nc2c1Br,Survivors,Mus musculus [1],5
same,Reduction,Mus musculus [23],inactive
same,Antibody stimulation,Ovis aries [24],inactive
CCCNCCOc1ccc2cc3ccc(OCCNCCC)cc3nc2c1.Cl.O,Survivors,Mus musculus [1],10
same,Reduction,Mus musculus [5],101%
same,Antibody stimulation,Ovis aries [25],64
CCNCCOc1ccc2cc3ccc(OCCNCC)cc3nc2c1.Cl.O,Survivors,Mus musculus [1],7
same,Reduction,Mus musculus [5],89%
same,Antibody stimulation,Ovis aries [7],32
c1cc2cc3ccc(OCCN4CCCC4)cc3nc2cc1OCCN1CCCC1,Survivors,Mus musculus [1],5
same,Reduction,Mus musculus [2],82%
same,Antibody stimulation,Ovis aries [19],64
CCN(CC)CCOc1ccc2cc3cc(N)c(OCCN(CC)CC)c(Cl)c3nc2c1Cl.Cl.O,Reduction,Mus musculus [21],55%
same,Antibody stimulation,Ovis aries [26],128
CCN(CC)CCCOc1ccc2cc3ccc(OCCCN(CC)CC)cc3nc2c1.Cl.O,Survivors,Mus musculus [1],13
same,Reduction,Mus musculus [5],72%
same,Antibody stimulation,Ovis aries [27],128
CCC(CO)NCCCOc1ccc2cc3ccc(OCCCNC(CC)CO)cc3nc2c1.Cl.O (stereo unspecified),Reduction,Mus musculus [5],74%
same,Antibody stimulation,Ovis aries [28],inactive
